Shown are actives, neighbours in structure and some others; about 1.2% of the full set was active somewhere.
PERK inh = blocks human PERK kinase. AID 1416. 0.17% of 220,000 active. CHO PERK-DD fusion, SEAP luminescence translation reporter. inhibition, % at 5.6 µM;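 active means inhibition above the mean inhibition of all tested compounds plus 3 SD, set separately per screening campaign, cut at about 2.9% in these data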;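 further: PERK kinase domain activated by AP20187 dimerizer at 100 nM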
Dynein cargo inh = dynein cargo transport inhibition. 3617.4 mouse cells, GR-EGFP nuclear translocation imaging; test concentration mostly 20 µM; stimulated with dexamethasone, 1 µM; active compounds read low. z-score, hits read low. 0.47% of 220,000 active;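 active means plate z-score of nuclear minus cytoplasmic receptor signal below a set negative limit, without overly bright fluorescence or cell loss, cut at about -3.5 in these data, passing the limit was not always enough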;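 further: z-score of nuclear minus cytoplasmic ring GR-EGFP intensity difference per well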
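Buffer or medium: Induction medium lacking tetracycline, stripped serum | Also added: Dexamethasone agonist, 1.0 µM final, for 30 min | Timing: 48 h induction, 1 h compound, 30 min dex at 37 °C | Detection: Formaldehyde fixation, Hoechst nuclear stain, 10x automated fluorescence imaging | Measure: Nuclear versus cytoplasmic GR-EGFP signal, averaged per well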
TbHK1 inh = blocks Trypanosoma brucei hexokinase 1 activity. AID 1430. 0.11% of 220,000 active. inhibition, % at 10 µM. recombinant TbHK1, G6PDH-coupled NADH A340;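 active means inhibition of 50% or more in the single-dose primary screen; inactive means inhibition below 50%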
HKDC1 inh = inhibitors of human hexokinase HKDC1 | AID 493160 | inhibition, % at 20 µM | recombinant HKDC1, G6PDH/diaphorase resazurin coupled fluorescence | Q2TB90 | 0.16% of 340,000 active;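 active means inhibition above about 35% when tested at 20 µM, limit read from the data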
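Incubation: 90 min at room temperature in dark / Material: recombinant HKDC1 (HK5) hexokinase enzyme, produced in-house / Quantity: enzyme 5 µg/mL final / Compound: one dose of 20 µM, 1% DMSO / Reagent: glucose and ATP substrates / Buffer or medium: Tris pH 8.0 buffer with MgCl2, Tween-20, BSA, BME / Technique: resorufin fluorescence at 613 nm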
Autophagy mod = modulators of autophagy; calls only at 10 µM (by protocol); MEF GFP-LC3 puncta imaging; test concentration mostly 10 µM; 0.98% of 190,000 active;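 active means percentage of spot-positive cells more than 3 SD above its plate mean, without a fluorescence outlier flag or 80% toxicity; inconclusive means no clear call, values can overlap the other calls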
HSV augment = HSV replication enhancement; maximum fold increase; HSV replication augmentation in cells, fold increase; 0.005% of 220,000 active; in the data active means maximum fold increase above about 1.5; inconclusive means no clear call, values can overlap the other calls; tested in PC3 cells
HKDC1 act conf2 = confirmation of human HKDC1 activators; AID 504708; 14% of 740 active; inhibition, % at 20 µM; shares compounds with HKDC1 inh; recombinant HKDC1, G6PDH/diaphorase resazurin fluorescence; active compounds read low;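 active means inhibition at or below a set negative limit, negative inhibition meaning the enzyme was activated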
Numbers stand for hits; - = inactive; ? = inconclusive; . = no result shown; ! = a repeat was not active.

SMILES	PERK inh	Dynein cargo inh	TbHK1 inh	HKDC1 inh	Autophagy mod	HSV augment	HKDC1 act conf2
Oc1ccc(/C=N/Nc2ccnc3cc(Cl)ccc23)c(O)c1O	.	.	.	37	.	.	-
COc1ccc(NC(=O)CSc2ccc(-c3ccco3)nn2)cc1OC	.	.	.	43	.	.	-
Cc1ccc(S(=O)(=O)NCC(C)n2nc(C)cc2C)cc1 (configuration not stated)	.	.	.	-	.	.	.
c1ccc2c(c1)ccn2CCCN1CCCCC1	.	.	.	-	.	.	.
CC(C)(C)c1c(Cl)c(O)c(-c2ccccc2)c(=O)n1-c1ccccc1	-	-	-	36	-	-	-
CCN(CC(=O)Nc1c(F)cccc1F)C(=O)c1cccc(S(=O)(=O)N2CCCCCC2)c1	.	.	.	-	.	.	.
N#Cc1ccc(CSc2nnc(NC(=O)c3ccc4ncsc4c3)s2)cc1	-	-	-	51	-	-	-
Cc1ccccc1/C=C/C(=O)c1ccc([N+](=O)[O-])o1	.	.	.	46	.	.	-
CCN(CC)C(=O)c1ccc(C(=O)c2c(C)cc(C)cc2C)cc1	-	-	-	39	-	-	-40
Cn1c2ccccc2c(=O)c2c(=O)n(-c3ccc(F)cc3)c(-c3cccs3)nc21	-	-	-	68	.	-	-
Cc1cccc(N2CCN(C(=O)c3ccc4c(c3)CCN4S(C)(=O)=O)CC2)c1C	.	.	.	-	.	.	.
Cc1cc(C(F)F)n2ncc(C(=O)NCCc3ccc(Cl)cc3)c2n1	-	-	-	39	-	-	-
COc1cc(/C=C2\SC(c3ccc(C)cc3)=NC2=O)ccc1O	-	-	-	-	-	-	-
O=NNc1nc2ccccc2n1Cc1ccccc1	.	.	.	-	.	.	-44
COc1ccc(C(CNc2ccc(S(=O)(=O)N3CCN(C)CC3)cc2[N+](=O)[O-])N(C)C)cc1 (configuration not stated)	.	.	.	-	.	.	.
NC(=NCCCCCCN=C(N)/N=C(\N)Nc1ccc(Cl)cc1)/N=C(\N)Nc1ccc(Cl)cc1	.	.	.	53!	.	.	-
COc1ccc(OC)c(NC(=O)CSc2ccc(-c3ccco3)nn2)c1	.	.	.	43	.	.	-
COc1cc(C(=O)Nc2cc(S(C)(=O)=O)ccc2Cl)ccc1OCC(=O)N1CCOCC1	.	.	.	-	.	.	.
O=C(OCCN1C(=O)c2ccccc2C1=O)c1ccccc1	-	-	-	-	-	.	.
CC(=O)c1cccc(NC(=O)C2CC(c3ccc(F)cc3)=NO2)c1 (configuration not stated)	-	-	-	-	-	-	.
NC(=O)C1CCN(C2=C(Cl)C(=O)c3ccccc3C2=O)CC1	-	-	-	47	-	-	-
CC(C)(C)c1ccc(OCCCNCc2ccccc2)cc1	-	-	-	-	-	-	.
Cc1cc(Oc2ccc(C(C)(C)C)cc2)nc(N2CCOCC2)n1	-	-	-	-	-	-	-37
COc1cc2c(cc1OC)C(c1cc(Br)ccc1F)N(C(=O)CCl)CC2 (configuration not stated)	.	.	.	38	.	.	-
COC(=O)[C@H](CCSC)NC(=O)Cn1cc(C)c(=O)[nH]c1=O	.	.	.	-	.	.	.
SMILES	PERK inh	Dynein cargo inh	TbHK1 inh	HKDC1 inh	Autophagy mod	HSV augment	HKDC1 act conf2
NNC(=O)c1ccc(CSc2cccc3cccnc23)cc1	-	-	-	-	-	-	.
CCC1=NN2C(=N)/C(=C\c3ccc(OCc4cc(=O)n5nc(CC)sc5n4)c(OC)c3)C(=O)N=C2S1	-	-	-	-	-	-	-
COc1ccc(S(=O)(=O)N2CCN(C(=O)c3cc4c(s3)CCC4)CC2)cc1	.	.	.	-	.	.	-
Cc1ccc(Nc2c(-c3ccc(C)o3)nc3cnccn23)cc1	-	-	-	-	-	-	.
Cn1c(SCC(=O)Nc2ccc3nc(SCC(=O)N4CCCC4)sc3c2)nnc1-c1ccc(N)cc1	-	-	-	-	-	.	-
COc1ccc(CNC(=O)[C@H](C)NC(=O)C2CCN(C(=O)[C@H](CCSC)NC(=O)OC(C)(C)C)CC2)cc1	.	.	.	-	.	.	.
COC1(NS(=O)(=O)c2ccc(Br)cc2)C(C)=CC(=O)C=C1C	-	-	-	50	-	-	-
O=C(NCCc1ccccc1)c1cnn2c(C(F)F)cc(C3CC3)nc12	-	-	-	47	-	-	-
Cc1ccc(-n2ncc3c(SCC(=O)NNC(=O)C(C)C)ncnc32)cc1	.	.	.	-	.	.	.
COc1cc(/C=C2\SC(=S)N(c3cccnc3)C2=O)ccc1O	-	-	-	38	.	2.8	-
C[n+]1ccccc1/C=C1\Sc2ccccc2N1CCO	.	.	.	-	.	.	.
Cc1nn(C)cc1C(=O)Nc1ccc2c(c1)OCCO2	.	.	.	-	.	.	.

Source: PubChem BioAssay
